Assay results reported in ChEMBL document CHEMBL4330063, “New naphthopyran analogues of LY290181 as potential tumor vascular-disrupting agents” (Eur J Med Chem, 2019).
One block for each compound: values may come before it. Active and inactive are the calls of the source. The calls are words filed in the database; no cut-off is given here.

What was measured:
518A2 [1] = test: Antiproliferative activity against human 518A2 cells after 72 hrs by MTT assay; assay type: functional, cell-based; settings: for IC50: 518A2, 72 h
In short: (§1)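 MTT read-out after 72 h of continuous exposure. Viability is expressed as percentage of viable cells relative to untreated controls. IC50 comes from dose-response curves. Values are means±SD of four independent experiments (two for some entries). DMSO was below 1%, with vehicle controls at equal DMSO. Precipitation was excluded spectrometrically and microscopically.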

HT-29 [2] = test: Antiproliferative activity against human HT-29 cells after 72 hrs by MTT assay; assay type: functional, cell-based; settings: HT-29, 72 h; in short: as §1
A2780 = test: Antiproliferative activity against human A2780 cells after 72 hrs by SRB assay; assay type: functional, cell-based; settings: A2780, 72 h
In short: (§2)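 Ovarian A2780 and cisplatin-resistant A2780cis cells were exposed for 72 h and stained with SRB. IC50 comes from dose-response curves, as means±SD of three independent experiments. Final DMSO was below 1%, with matched vehicle controls.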

[3] = Antiproliferative activity against human A2780cis cells after 72 hrs by SRB assay; assay type: functional, cell-based; in short: as §2
DLD-1 = test: Antiproliferative activity against human DLD1 cells after 72 hrs by MTT assay; assay type: functional, cell-based; settings: DLD-1, 72 h; in short: as §1
EA.hy 926 = test: Antiproliferative activity against human EAhy926 cells after 72 hrs by MTT assay; assay type: functional, cell-based; settings: EA.hy 926, 72 h; in short: as §1
PANC-1 = test: Antiproliferative activity against human PANC1 cells after 72 hrs by MTT assay; assay type: functional, cell-based; settings: PANC-1, 72 h; in short: as §1
HCT-116 = test: Antiproliferative activity against human HCT116 cells after 72 hrs by MTT assay; assay type: functional, cell-based; settings: HCT-116, 72 h; in short: as §1
[4] = Antiproliferative activity against human KB-V1/Vbl cells after 72 hrs by MTT assay; assay type: functional, cell-based; in short: as §1
[5] = Antiproliferative activity against human MCF7/Topo cells after 72 hrs by MTT assay; assay type: functional, cell-based; in short: as §1
HT-29 [6] = test: Cell cycle arrest in human HT-29 cells assessed as accumulation of cells at sub G1 phase at 100 nM after 24 hrs by propidium iodide staining-based flow cytometric analysis (reference value: 1.2 +/- 0.3%); assay type: functional
HT-29 [7] = test: Cell cycle arrest in human HT-29 cells assessed as accumulation of cells at sub G1 phase at 250 nM after 24 hrs by propidium iodide staining-based flow cytometric analysis (reference value: 1.2 +/- 0.3%); assay type: functional
HT-29 [8] = test: Cell cycle arrest in human HT-29 cells assessed as accumulation of cells at sub G1 phase at 350 nM after 24 hrs by propidium iodide staining-based flow cytometric analysis (reference value: 1.2 +/- 0.3%); assay type: functional
HT-29 [9] = test: Cell cycle arrest in human HT-29 cells assessed as accumulation of cells at G1 phase at 100 nM after 24 hrs by propidium iodide staining-based flow cytometric analysis (reference value: 75.1 +/- 1.1%); assay type: functional
HT-29 [10] = test: Cell cycle arrest in human HT-29 cells assessed as accumulation of cells at G1 phase at 250 nM after 24 hrs by propidium iodide staining-based flow cytometric analysis (reference value: 75.1 +/- 1.1%); assay type: functional
HT-29 [11] = test: Cell cycle arrest in human HT-29 cells assessed as accumulation of cells at G1 phase at 350 nM after 24 hrs by propidium iodide staining-based flow cytometric analysis (reference value: 75.1 +/- 1.1%); assay type: functional
HT-29 [12] = test: Cell cycle arrest in human HT-29 cells assessed as accumulation of cells at S phase at 100 nM after 24 hrs by propidium iodide staining-based flow cytometric analysis (reference value: 12.3 +/- 0.4%); assay type: functional
HT-29 [13] = test: Cell cycle arrest in human HT-29 cells assessed as accumulation of cells at S phase at 250 nM after 24 hrs by propidium iodide staining-based flow cytometric analysis (reference value: 12.3 +/- 0.4%); assay type: functional
HT-29 [14] = test: Cell cycle arrest in human HT-29 cells assessed as accumulation of cells at S phase at 350 nM after 24 hrs by propidium iodide staining-based flow cytometric analysis (reference value: 12.3 +/- 0.4%); assay type: functional
HT-29 [15] = test: Cell cycle arrest in human HT-29 cells assessed as accumulation of cells at G2/M phase at 100 nM after 24 hrs by propidium iodide staining-based flow cytometric analysis (reference value: 11.4 +/- 1.4%); assay type: functional
HT-29 [16] = test: Cell cycle arrest in human HT-29 cells assessed as accumulation of cells at G2/M phase at 250 nM after 24 hrs by propidium iodide staining-based flow cytometric analysis (reference value: 11.4 +/- 1.4%); assay type: functional
HT-29 [17] = test: Cell cycle arrest in human HT-29 cells assessed as accumulation of cells at G2/M phase at 350 nM after 24 hrs by propidium iodide staining-based flow cytometric analysis (reference value: 11.4 +/- 1.4%); assay type: functional
Chorioallantoic membrane [18] = test: Antiangiogenic activity in Leghorn chicken embryo chorioallantoic membrane assessed as disruption of smaller blood vessels at 5 nmol after 6 hrs by light microscopic analysis; assay type: functional, tissue-based; settings: Gallus gallus
In short: (§3)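 Fertilized chicken eggs, CAM assay. Compound was applied topically into a small silicon foil ring placed on the CAM. The membrane and its extraembryonal blood vessels were monitored over 24 h, with observations at 6 h and 24 h post application.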

Chorioallantoic membrane [19] = test: Antiangiogenic activity in Leghorn chicken embryo chorioallantoic membrane assessed as induction of hemorrhages at 5 nmol after 6 hrs by light microscopic analysis; assay type: functional, tissue-based; settings: Gallus gallus; in short: as §3
Chorioallantoic membrane [20] = test: Antiangiogenic activity in Leghorn chicken embryo chorioallantoic membrane assessed as induction of hemorrhages at 5 nmol after 24 hrs by light microscopic analysis; assay type: functional, tissue-based; settings: Gallus gallus; in short: as §3
Chorioallantoic membrane [21] = test: Antiangiogenic activity in Leghorn chicken embryo chorioallantoic membrane assessed as reduction in diameter of main blood vessel at 5 nmol after 24 hrs by light microscopic analysis; assay type: functional, tissue-based; settings: Gallus gallus; in short: as §3
Chorioallantoic membrane [22] = test: Antiangiogenic activity in Leghorn chicken embryo chorioallantoic membrane assessed as reduction in blood vessel area at 5 nmol after 6 hrs by light microscopic analysis relative to control; assay type: functional, tissue-based; settings: Gallus gallus
In short: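 The CAM assay was run with topical application into a silicon foil ring atop the CAM of fertilized chicken eggs. Area covered by blood vessels was quantified by fractal analysis relative to control.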

Chorioallantoic membrane [23] = test: Antiangiogenic activity in Leghorn chicken embryo chorioallantoic membrane assessed as effect on blood vessel length at 5 nmol after 6 hrs by light microscopic analysis; assay type: functional, tissue-based; settings: Gallus gallus; in short: as §3
518A2 [24] = test: Induction of apoptosis in human 518A2 cells assessed as accumulation at subG1 phase; assay type: functional, cell-based
518A2 [25] = test: Induction of cell cycle arrest in human 518A2 cells; assay type: functional, cell-based
HT-29 [26] = test: Cell cycle arrest in human HT-29 cells assessed as accumulation of cells at G2/M phase after 24 hrs by propidium iodide staining-based flow cytometric analysis; assay type: functional
Chorioallantoic membrane [27] = test: Antiangiogenic activity in Leghorn chicken embryo chorioallantoic membrane assessed as disruption of smaller blood vessels at 5 nmol after 24 hrs by light microscopic analysis; assay type: functional, tissue-based; settings: Gallus gallus; in short: as §3

Structure (SMILES): CSc1ccc(C2C(C#N)=C(N)Oc3c2ccc2ccccc32)cc1 (stereo not drawn)
- Activity (518A2 [1]): Dose-dependent effect
- IC50 (518A2 [1]): 1980 nM
- IC50 (HT-29 [2]): 1100 nM
- IC50 (A2780): 363 nM
- IC50 [3]: 430 nM

Structure (SMILES): N#CC1=C(N)Oc2c(cc(Cl)c3ccccc23)C1c1ccccc1Cl (stereo not drawn)
- Activity (518A2 [1]): Dose-dependent effect
- IC50 (518A2 [1]): 9910 nM
- IC50 (HT-29 [2]): 2030 nM
- IC50 (A2780): 912 nM
- IC50 [3]: 973 nM

Structure (SMILES): N#CC1=C(N)Oc2c(ccc3ccccc23)C1c1ccc(C#N)cc1 (stereo not drawn)
- Activity (518A2 [1]): Dose-dependent effect
- IC50 (518A2 [1]): 939 nM
- IC50 (HT-29 [2]): 1230 nM
- IC50 (A2780): 759 nM
- IC50 [3]: 774 nM

Structure (SMILES): COc1cc(C2C(C#N)=C(N)Oc3c2ccc2ccccc32)ccc1OCc1ccccc1 (stereo not drawn)
- Activity (518A2 [1]): Dose-dependent effect
- IC50 (518A2 [1]): 1660 nM
- IC50 (HT-29 [2]): 5820 nM
- IC50 (A2780): 2150 nM
- IC50 [3]: 2340 nM

These reach a lower IC50 (HT-29 [2]). Values come first.

- IC50 (HT-29 [2]): 245 nM
- IC50 (A2780): 155 nM
Structure (SMILES): N#CC1=C(N)Oc2c(cc(Cl)c3ccccc23)C1c1cccc(Br)c1 (stereo not drawn)
- Activity (518A2 [1]): Dose-dependent effect
- IC50 (518A2 [1]): 229 nM
- IC50 [3]: 166 nM

- IC50 (HT-29 [2]): 102 nM
- IC50 (A2780): 104 nM
- IC50 (DLD-1): 98.4 nM
- IC50 (PANC-1): 92.7 nM
- IC50 (HCT-116): 91 nM
Structure (SMILES): N#CC1=C(N)Oc2c(cc(Cl)c3ccccc23)C1c1cc(F)cc(F)c1 (stereo not drawn)
- Activity (518A2 [1]): Dose-dependent effect
- IC50 (518A2 [1]): 24.1 nM
- IC50 [3]: 155 nM
- IC50 (EA.hy 926): 67.8 nM
- IC50 [4]: 92 nM
- IC50 [5]: 79.8 nM
- Activity (HT-29 [6]): 3.3%
- Activity (HT-29 [7]): 4.5%
- Activity (HT-29 [8]): 3.5%
- Activity (HT-29 [9]): 52%
- Activity (HT-29 [10]): 3%
- Activity (HT-29 [11]): 1.6%
- Activity (HT-29 [12]): 19.6%
- Activity (HT-29 [13]): 2.3%
- Activity (HT-29 [14]): 2.2%
- Activity (HT-29 [15]): 25%
- Activity (HT-29 [16]): 90.3%
- Activity (HT-29 [17]): 90.3%
- Activity (Chorioallantoic membrane [18]): Active
- Activity (Chorioallantoic membrane [19]): Active
- Activity (Chorioallantoic membrane [20]): inactive
- Activity (Chorioallantoic membrane [21]): Active
- Activity (Chorioallantoic membrane [22]): inactive
- Activity (Chorioallantoic membrane [23]): inactive
- Activity (518A2 [24]): Active
- Activity (518A2 [25]): inactive
- Activity (HT-29 [26]): Dose-dependent effect
- Activity (Chorioallantoic membrane [27]): inactive
